Test results taken from the EternaBench riboswitch data.

System: MS2 coat protein
Assay: apparent Kd, MS2 coat protein; higher = weaker binding; RNA-MaP array
Summary of the method: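 Apparent Kd was taken as the median of binding curves fitted cluster by cluster. The designed RNAs were made by transcription of sequenced DNA templates on an Illumina sequencing chip and exposed to fluorescently labeled MS2 coat protein (1.5 nM to 3 μM) at room temperature, with or without input ligand, for 0.8–1.5 h at the lowest and 10–20 min at the highest concentrations. Any design measured on fewer than 10 clusters was left out.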

[1] = designed as: OFF switch for theophylline, no ligand
[2] = ligand present: theophylline, designed as: OFF switch for theophylline
[3] = designed as: ON switch for flavin mononucleotide, no ligand
[4] = ligand present: flavin mononucleotide, designed as: ON switch for flavin mononucleotide
[5] = designed as: OFF switch for flavin mononucleotide, no ligand
[6] = ligand present: flavin mononucleotide, designed as: OFF switch for flavin mononucleotide
[7] = designed as: ON switch for tryptophan, no ligand
[8] = ligand present: tryptophan, designed as: ON switch for tryptophan

Row | Sequence | apparent Kd [3] | apparent Kd [4] | apparent Kd [5] | apparent Kd [6] | also measured
1 | CAAAUAGACCACGAUACCAGAACACAAGGAGUAAUAUCAAACAUGAGGAUCACCCAUGUCUUCCCUUGGCAGCGUAGCACGGAGU |  |  |  |  | apparent Kd [1]: 11.7 nM; apparent Kd [2]: 13.3 nM
2 | UACUUGAAGUUGCAGGAUAUUUAGGAUCUAACAUGAGGAUCACCCAUGUUAUAUGAGAGACGUAUAAAGAAGGGCAGCGUGAUAGA | 9.4 nM | 5.9 nM |  |  | 
3 | CCUUCGUCGAAUGUGUAACAUGAGGAUCACCCAUGUAGUCUGGAGGAUAUCUAACACAGCUGAAAAGAGAAGGCCAGGUCUGCA |  |  | 26 nM | 48.6 nM | 
4 | CCUCACGGACUCUCCACAUGAGGAUCACCCAUGUAAGCCGCGAAGGAUAUGAACGUCUCUCCGGGUCAGAAGGUCGCCGGUCCU |  |  | 8.78 nM | 9.71 nM | 
5 | CAAGGGAAAGUCAGGAUAUGCACAACCGACCGUUUGCAGAAGGGACAUGAGGAUCACCCAUGUGUGGAACUGUU |  |  | 9.02 nM | 21.4 nM | 
6 | AACAUGAGGAUCACCCAUGUUCUGCAAUAAAGUGUAUCAUAUAAGGAUAUCAGACUAAUACGAACUGAGAAGGUAUUCCUACAC | 5.3 nM | 4.39 nM |  |  | 
7 | AUGUAACGUGAGAAGGUGUUGAAAUAAGUUCCAUAAAUCUUACAUGAGGAUCACCCAUGUUUAUACAAGGAUAUCAUUAAUUAU | 16.8 nM | 12.9 nM |  |  | 
8 | GUUAUAAUUACCAAGGAUAUCACAAGGCUUACAUGAGGAUCACCCAUGUUAAUACUCACAGACCGUGAGAAGGUGGCAAGAUCGAU | 21.4 nM | 16 nM |  |  | 
9 | GUCGCGUAGCAAGGAUAUGCAAAGAGGAAAACUGCAGAAGGUGCCAUUAAAGGACAUGAGGAUCACCCAUGUGCAUUAUCCACA | 53.4 nM | 30.9 nM |  |  | 
10 | UAAAGAGAAGGAUAUACAGGAAGAAAAGCCUCACAAUCGUAACAUGAGGAUCACCCAUGUAGAAGGACUAACAA |  |  | 38.7 nM | 29.5 nM | 
11 | GUGAUCAUCCGAGGAUAUUUUUCAUAGGCAUAAGGGGACAUGAGGAUCACCCAUGUAAACACCAUAAAGAAGGCGGGGCAGACC |  |  | 20 nM | 15.3 nM | 
12 | AGCUCGGCAGGAUAUACAUGAGGAUCACCCAUGUUUGCAGGCGCGCCGGUAGACUUUUGUAGAAGGGCCGUAUA |  |  | 44.8 nM | 113 nM | 
13 | GGACUAUCAGGAUAUACAUGAGGAUCACCCAUGUACUUUAGGUAAUGGGACUACACCGGUAGAAGGGAUUAAAG |  |  | 116 nM | 84.8 nM | 
14 | ACUGUCUUUGAUGAUAUGUAUGGGUCAUUGCGAGGACCGGUACGGCCGCCACUCGGUCCGCCACAUGAGGAUCACCCAUGUCUAU |  |  |  |  | apparent Kd (designed as: OFF switch for tryptophan, no ligand): 94.5 nM; apparent Kd (ligand present: tryptophan, designed as: OFF switch for tryptophan): 195 nM
15 | ACAAAAUAGCUAGGAUAUCGUACGAAUUGACAUUUUUAGCAAACAUGAGGAUCACCCAUGUCCUACGAGAAGGAGCUUAUGAAG |  |  | 14.3 nM | 7.55 nM | 
16 | CAGCCGGCCUAGAAGGUCGAAAUCCAAAUCGUCGAAGGAUAUAGGUCCAGAAAACAAUUACAUGAGGAUCACCCAUGUAUCCUG | 21.5 nM | 14.2 nM |  |  | 
17 | ACUCGACAUGAGGAUCACCCAUGUCAGGAUAUCUGAGUGUGGCCUCCUACUAAACUAUAGAGAAGGGACAAUGG |  |  | 10.3 nM | 11 nM | 
18 | UGGGAACAUGAGGAUCACCCAUGUGAGGAUAUCCACCGAUUUCACACGAUAGGCACAAGGAGAAGGCACACCUA |  |  | 33.9 nM | 36.2 nM | 
19 | GUGCACCGUGAGAAGGCAUAGCACGUGUCGCUGACAUGAGGAUCACCCAUGUGUUGUAAAGUGCAUGAGGAUAUCAGCCAUAGG | 42.3 nM | 10.4 nM |  |  | 
20 | CCCGACGAGCCUGAGAUUAAGUAAGCGGAUACCAGAGAUAGGUAGCUCCCUUGGCAGCCGUGGACAUGAGGAUCACCCAUGUCAC |  |  |  |  | apparent Kd [1]: 11.1 nM; apparent Kd [2]: 11.2 nM
21 | CUGAGCCUGUGUGUACAUGAGGAUCACCCAUGUUCGAUAGGGUAGGAUAUCGCAGUUUCUUGAGCCGAGAAGGACCCUAAUGGA |  |  | 16.5 nM | 30.1 nM | 
22 | UUCACGUUAGGAUAUCGCGUCAGCACAGCCUGUAUGGCAAGCGAGAAGGAACAUGAGGAUCACCCAUGUCGGAC |  |  | 11.4 nM | 28.7 nM | 
23 | UAACGUACAAAAGGAUAUGCCAAUAGAAAGAUCUUACAAUAAACACAUGAGGAUCACCCAUGUAAGCAGAAGGUUUGGAAACAA |  |  | 12.4 nM | 10.2 nM | 
24 | GGCAAGUGAUAGAAGGGAUACAUGAGGAUCACCCAUGUAAGGGCGAAGCCUACCCUCCUUAAAGAUCAGGAUAUAUUGCAGACG |  |  | 20.3 nM | 19.6 nM | 
25 | ACCAGGUCAGGAUAUAGUUGGCAUUUGGCUGUGCCUCACUACUAGAAGGGACAUGAGGAUCACCCAUGUUGGGC |  |  | 28.6 nM | 50.5 nM | 
26 | CCGUUUCGGACAAGCAACACAUGAGGAUCACCCAUGUCAAUCUAGGAUAUCAUAAGGAUAUAACGUGAGAAGGAGAGCGACAGG |  |  | 33.2 nM | 24.4 nM | 
27 | CGAUUACUGCAGAAGGGAGGGCCACAAAACAUGAGGAUCACCCAUGUAGAACUGAACGGGACUCCUCAGGAUAUGCGCCGAGAU | 28.7 nM | 11.8 nM |  |  | 

Row | Sequence | apparent Kd [3] | apparent Kd [4] | apparent Kd [5] | apparent Kd [6] | also measured
28 | AUUAACUCAGCAGGAUAUCUCAGCGGACGUUGCAGAGAAGGGCUAUGCCUAUGUAGGCAACUCACAUGAGGAUCACCCAUGUAA | 38.8 nM | 19.1 nM |  |  | 
29 | AAACAUGAGGAUCACCCAUGUCGUCCAAUGUAGGCCUAUUGCGAGGAUAUCAUGUCCCAACUACGUGAGAAGGCGCGACUACCA |  |  | 15.2 nM | 12.5 nM | 
30 | UAAACAUGAGGAUCACCCAUGUAUUGGAGUAACCGCAAGAGGAGAAGGACCGGAGUGAGAUUAUGGUAGGAUAUCCCAACUACA | 17.6 nM | 12.1 nM |  |  | 
31 | GUAUGGGCGUAACAUGAGGAUCACCCAUGUCCGAAUGCGAUGAGAAGGCCACAUAGUUGGCUGAUGGAGGAUAUCAAAGUAUAU |  |  | 97.9 nM | 70.8 nM | 
32 | GUCGAUUUUAAAUUGACAUGAGGAUCACCCAUGUCUUUAAUCAGAAGGCGGACAACAUUAUGUGCCGAGGAUAUGAUUGGAUCC | 14.2 nM | 11.3 nM |  |  | 
33 | AAGGGCGCAGUAGGAUAUCAAUGUUUGACGGCGUGAGAAGGACUGCCCUAUUUUCAGACAUGAGGAUCACCCAUGUGCGUAAGA | 9.4 nM | 6.41 nM |  |  | 
34 | CCUCAAAGACAGAAGGAAGGUCCGCUACUAGCAGUAACAACAUGAGGAUCACCCAUGUCAAUACCUUAGGAUAUGUAAGAACGC | 71.2 nM | 16.5 nM |  |  | 
35 | CCAUAAGACGAGAAGGGCUGCCAACUAGGUAGAGCAGGAUAUCGUCUUACUCGUCAUGGCAAAACAUGAGGAUCACCCAUGUAU |  |  | 8.16 nM | 7.82 nM | 
36 | UAUUUGGCGCUAGGAUAUAAAGGAACUAUUUAAUUAGAAGGAGCACGGGAACCUGAGGUACAUGAGGAUCACCCAUGUCUGAUA | 17.6 nM | 19.1 nM |  |  | 
37 | AGUUGACCAAGAGGAUAUGCCCUGUCUUUAUGUACAUGCAGAACAUGAGGAUCACCCAUGUGACGGCAGAAGGCUUAGCCGGUG |  |  | 6.77 nM | 7.12 nM | 
38 | UCUCUCGAUGUGCAUUGACAUGAGGAUCACCCAUGUACUGCCUAGGAUAUAACUGGCCCGAUCAGUUAGAAGGAGGGAGAAUAG |  |  | 6.67 nM | 6.51 nM | 
39 | CAUAAACCCUAGAAGGGCGCAUUAUGUAGAUUCGCAGGAUAUAGGAACGGGAUCGUGUAUACAACAUGAGGAUCACCCAUGUCA | 15.4 nM | 14.4 nM |  |  | 
40 | CACAUUCCUUAGAAGGCUACGAAUUUAGCGCGUAGAGGAUAUAAGGGAUACAUGAGGAUCACCCAUGUGAUAUAUCUUCUGAAA |  |  | 20.8 nM | 24.1 nM | 
41 | GUGCGAAUGCAAGGAUAUGUCACAUAAACUGGAACAGAAGGUGCUGCUGAACAUGAGGAUCACCCAUGUACUUGACCGGCAACU | 7.6 nM | 6.81 nM |  |  | 
42 | GAAUAGGAUCAGAAGGAGCUCCAACGGUGACAUGAGGAUCACCCAUGUACUAAACUACAGAAAAGCUAGGAUAUGAAUAAUAGG | 27.7 nM | 25.4 nM |  |  | 
43 | GUAACACUGUCAUCGCCGACAUGAGGAUCACCCAUGUGUAAGAGAAGGACCGAGACCGGGAAAUGGUAGGAUAUCUGUGGGUAG |  |  | 45.1 nM | 84.5 nM | 
44 | ACUCGGGGUUGAGGAUAUUCGACUCGAUCUCCACAUGAGGAUCACCCAUGUCAGGACUGACCGGUGAAGAAGGCAACCGUACAU | 16.2 nM | 5.67 nM |  |  | 
45 | CGAUGGGUAACAGGAUAUGAAUGGAAACCUCCAGUGUUGAGCACUUACAUGAGGAUCACCCAUGUUCAGAAGGGUUUGUGAUUG | 38.9 nM | 59.9 nM |  |  | 
46 | UCGGUUCGUGUAGGAUAUACUCGCAAACAGGCAAAAUGCCUACAUGAGGAUCACCCAUGUUAGUGGUAGAAGGACACCUCAACA | 479 nM | 115 nM |  |  | 
47 | GGACAUGAGGAUCACCCAUGUAGUGGAGGGCUCAGGCUCGCAAGAAGGUUAAGAAUAUAGUCAAUAAAGGAUAUUGAGGGCCGA |  |  | 21.7 nM | 19.2 nM | 
48 | CCGUUUGAUCAGAAGGAACCAGUCGAACCAUGUGACAGACAUGAGGAUCACCCAUGUUCGCGCGGUUAGGAUAUGACAGCUCAG |  |  | 13.2 nM | 64.5 nM | 
49 | CCUCACAUGAGGAUCACCCAUGUCUUUACACGAGGACCGGUACGGCCGCCACUCGUUCACAAAACAACCAGAAGUGAUGCCUACA |  |  |  |  | apparent Kd [7]: 140 nM; apparent Kd [8]: 169 nM
50 | AUAAACCUAGGAUAUACCAGGACGAUUCAACAAGAAAACGAACAUGAGGAUCACCCAUGUAGAAGGAGGGAAAG |  |  | 20.5 nM | 25.3 nM | 
51 | AGUCCCAGGGAGAAGGACAUGAUCACAUGAGGAUCACCCAUGUGAGCCAUUUUAUGUAGGGACGUGUAGGAUAUCCGGACAUGG |  |  | 6.27 nM | 6.11 nM | 
52 | ACACAUGAGGAUCACCCAUGUCGACGUUAGGCUCGUCGCGGCAGAAGGUGUGGCAUGGACACCCACAAGGAUAUGCAUGGGACU | 174 nM | 119 nM |  |  | 
53 | GGCUGCGAUGGCGGAAAUUAUUUACAUAGGCGAGGACCGGUACGGCCGCCACUCGAACGUACAUGAGGAUCACCCAUGUGAUAAU |  |  |  |  | apparent Kd [7]: 71.8 nM; apparent Kd [8]: 26.5 nM
